Measurements: publication PMC4335298 (Genes & Development, 2015)

Columns and labels:
[1] = molecular target: hTLX (construct of the size exclusion chromatography not stated) (human) (UniProt Q9Y466); test: SEC
[2] = Size exclusion chromatography of hTLX
[3] = tested on: SHP full-length (NP_035980); test: Coimmunoprecipitation with SHP; format: binding, mouse; conditions: Co-IP, Flag/HA fusions, Western blot
[4] = tested on: Gal4 transcriptional activity; test: Gal4 reporter repression assay with Gal4-fused receptor LBDs; format: cell-based; conditions: Gal4-fused receptor LBD, cell reporter assay, AD293 cells
How it was run: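 AD293 cells were cotransfected with Gal4-DBD fusions of the hTLX LBD (residues 182–385; H12 deletion residues 182–371) or the dTLX LBD (residues 229–472), wild type or mutant, plus a luciferase reporter. Repression fold is RLU with Gal4 alone relative to RLU with the Gal4-receptor fusion. Expression was checked by anti-Gal4 Western blot. Values are SD, n = 3, with at least two repeats, and groups were compared by two-tailed Student's t-test.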

hTLX (construct of the size exclusion chromatography not stated) (from UniProt Q9Y466-1 1-385) (natural protein)
stoichiometry N [1]: 2

hTLX: human TLX (NP_003260)
Oligomeric state in solution [2]: formed a dimer in solution

B1: Atrophin-2: Atrophin-2 (NP_001036046, residues 1087–1566) (protein)
chain: AAKASSSAHEGRLSDPQLSGPGHMRPSFEPPPTTIAAVPPYIGPDTPALRTLSEYARPHVMSPTNRNHPFYMPLNPTDPLLAYHMPGLYNVDPTIRERELREREIREREIRERELRERMKPGFEVKPPELDPLHPATN
modifications: left off: Gal4 DNA-binding domain, end not stated, kept
Interaction with SHP [3]: able to interact

B2: COUP-TF2∆H12: human COUP-TF2 residues 76–258, helix H12 deleted (protein, UniProt P24468 76-258, looked up, fragment)
chain: HIECVVCGDKSSGKHYGQFTCEGCKSFFKRSVRRNLSYTCRANRNCPIDQHHRNQCQYCRLKKCLKVGMRREAVQRGRMPPTQPTHGQFALTNGDPLNCHSYLSGYISLLLRAEPYPTSRFGSQCMQPNNIMGIENICELAARMLFSAVEWARNIPFFPDLQITDQVALLRLTWSELFVLNAA
modifications: ligand-binding domain, H12 deleted
Repressor activity (in words) [4]: compromised its repressor activity
